Laboratory results: paper PMC4931879 (The Journal of Pharmacology and Experimental Therapeutics, 2016)

Legend:
[1] = system: Aβx-42 in H4-APPsw cell cultures; test: Automated multiplex HTRF assay, Aβx-42 in H4-APPsw cell cultures; assay type: cell-based
Summary of the method: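 H4-APPsw cultures treated overnight, 1 pM to 50 μM. Aβx-42 and Aβ1-x were read together in an automated HTRF multiplex; the Aβx-42 detection pairing includes monoclonal 4G8. Concentrations came from synthetic-peptide calibration curves (quadratic fit). Seven independent assays; IC50 for Aβx-42 and maximum percent inhibition for Aβ1-x, given with standard deviations.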

[2] = system: Aβ1-42, Aβ1-40, Aβ1-38 and Aβ1-37 in H4-APPsw cell cultures; assay type: cell-based; settings: overnight
Summary of the method: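 H4-APPsw cultures incubated overnight with test compound at 0.46 to 333 nM, with 0.1% DMSO vehicle and a γ-secretase inhibitor reference at 1 μM. Aβ1-42, Aβ1-40, Aβ1-38 and Aβ1-37 were measured by Meso Scale 4-plex immunoassay. Concentrations came from on-plate synthetic-peptide calibration curves (quadratic fit), in pM corrected for dilution. Two replicate wells, standard error shown.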

[3] = system: CSF Aβ peptides; test: CSF Aβ peptides in healthy human subjects after a single 900-mg oral dose; assay type: in vivo
Summary of the method: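 Placebo-controlled, double-blind single-dose panel of 15 healthy young men and women of non-child-bearing potential. Single 900-mg oral dose or placebo, given fasted. CSF collected via indwelling lumbar catheter at −1, 0, 2, 4, 6, 8, 12, 15, 18 and 24 h. Aβ1-42/40/38 measured by Meso Scale 3-plex; Aβ1-37 by 26D6/Aβ1-37-selective polyclonal ELISA; Aβ1-x by 4G8/26D6-HRP ELISA.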

[4] = Distribution into rat brain after oral administration; assay type: in vivo, rats; settings: 10 mg/kg oral
Summary of the method: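 Rats dosed orally at 10 mg/kg in PEG400/Solutol/TPGS (90:5:5 w/w/w). n = 3 per time point, sampled at 1, 4, 8 and 24 h. Jugular blood collected into EDTA and centrifuged at 4°C (1500–2000 × g). Brain blotted, weighed and homogenized in 4 volumes of PBS; cerebellum analysed. Samples stored at −20°C, then LC-MS/MS. Brain-to-plasma ratios per time point and brain/plasma AUC ratio.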

[5] = system: Aβ1-x in H4-APPsw cell cultures; test: Automated multiplex HTRF assay, Aβ1-x in H4-APPsw cell cultures; assay type: cell-based; settings: read-out: Aβ1-x maximum inhibition, H4-APPsw cell cultures, overnight, at 50 μM; ± standard deviation
[6] = system: brain Aβ peptides; test: Brain Aβ peptides in rats after single intravenous doses; assay type: in vivo, Sprague-Dawley rats; settings: rat
Summary of the method: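 Female Sprague-Dawley rats, 10–12 weeks old, fasted from 16 h before to 4 h after dosing. Given IV 1, 5 or 10 mg/kg or vehicle (PEG400/ethanol/Solutol HS 15, 93:5:2 w/w/w; 1.5 ml/kg) in randomized order. n = 4 per time point, killed by CO2 at 10 min, 30 min, and 1, 3, 7, 12 and 24 h. Brain without cerebellum frozen in liquid nitrogen. Aβ1-42/40/38/37 measured by singleplex ELISAs; Aβ1-x by 4G8/252Q6-HRP ELISA; compared with vehicle.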

[7] = system: CSF Aβ peptides; test: CSF Aβ peptides in dogs after single oral doses; assay type: in vivo, beagle dogs; settings: dog
Summary of the method: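 Male beagles, about 1 year old, 8–11 kg, with indwelling lumbar catheters; CSF sampled while conscious and lightly restrained. Fasted 16 h before dosing, fed 4 h after. Four dogs in a randomized crossover with 1-week washout: oral 2, 5 or 30 mg/kg or vehicle. CSF taken predose and up to 72 h, spun at 1330 × g for 10 min at 4°C. Aβ1-42/40/38/37 measured by Meso Scale 4-plex; the four were also summed.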

[8] = system: amyloid-β precursor protein C-terminal fragment; test: APP C-terminal fragment accumulation in rat brain; assay type: in vivo, rats; settings: 30 mg/kg oral, 8 or 12 hours
[9] = system: Aβ1-42; test: PK/PD across species: Aβ1-42 trough versus plasma exposure; assay type: in vivo; settings: nonlinear fit of the entire data set: rat, dog, monkey, human
Summary of the method: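 CSF Aβ1-42 trough (lowest level after dosing) plotted against plasma AUC and Cmax. Values were per individual human subject and per dose in individual dogs and monkeys. Rats used group means, with troughs for both brain and CSF, drawn from the IV study plus two further time courses. A nonlinear fit of the pooled data gave the exposure at 50% inhibition.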

[10] = 14-day daily oral dose safety assessment in rats; assay type: in vivo; settings: for AUC at 14 days: rat, in vivo, po, 100 mg/kg
Summary of the method: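 Safety study in male and female rats given daily oral doses of 10, 30 or 100 mg/kg for 14 days; plasma AUC determined on day 14.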

[11] = system: Notch3; test: Cell-based transcriptional reporter assay, Notch3; settings: read-out: Notch3 IC50
[12] = Plasma exposure in rats after single intravenous doses; assay type: in vivo, Sprague-Dawley rats; settings: rat, intravenous 1, 5, 10 mg/kg
Summary of the method: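 Same IV rat study: fasted females, 1, 5 or 10 mg/kg in PEG400/ethanol/Solutol, n = 4 per time point from 10 min to 24 h. Blood taken by cardiac puncture into EDTA for plasma. Plasma deproteinized and extracted with acetonitrile, then analysed by UPLC-MS/MS (C18 column at 60°C); quantitation range 10–5000 nM.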

[13] = system: Aβ1-42 in H4-APPsw cell cultures; test: Aβ1-42 immunoassay; assay type: cell-based; settings: read-out: Aβ1-42 IC50
Summary of the method: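 Overnight exposure of H4-APPsw cultures, 10 pM to 10 μM. Aβ1-42 and Aβ1-40 were measured in parallel from the same cultures by automated HTRF immunoassays. Concentrations came from synthetic-peptide calibration curves (quadratic fit). Three independent assays; IC50 given with standard deviation.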

[14] = system: Notch1; test: Cell-based transcriptional reporter assay, Notch1; settings: read-out: Notch1 IC50
[15] = system: Aβ peptides in H4-APPsw cell cultures; assay type: cell-based; settings: overnight, 100 nM
Summary of the method: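 H4-APPsw cultures incubated overnight with 0.1% DMSO or test compound at 100 nM. Aβ peptides were immunoprecipitated and analysed by MALDI mass spectrometry. Peaks were assigned by expected mass, referenced to an equimolar mix of synthetic peptides including [14N]Aβ1-40.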

[16] = Plasma exposure in monkeys after single intravenous doses; assay type: in vivo, cynomolgus monkeys; settings: monkey, intravenous 5 or 15 mg/kg
Summary of the method: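 Crossover in four lumbar-catheterized male cynomolgus monkeys given IV 5 or 15 mg/kg or vehicle. Blood drawn at 1, 2, 3, 4, 5 and 30 min and at 1, 2, 4, 7, 10, 24 and 48 h. Samples kept on ice and centrifuged at 2880 × g for 10 min; plasma kept for compound levels.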

[17] = system: CSF Aβ peptides; test: CSF Aβ peptides in monkeys after single intravenous doses; assay type: in vivo, cynomolgus monkeys; settings: monkey
[18] = system: Aβ1-42 levels in cerebrospinal fluid; settings: clinical trials, even at high doses; ref Galasko et al., 2007; cited from earlier work
[19] = single intravenous dose 1, 5 or 10 mg/kg
[20] = 30 mg/kg oral, 24 hours after dose
[21] = intravenous, 12–24 hours after the 30-mg/kg dose (so in the source)

For C[C@H](c1ccc(F)cc1CCCC(=O)O)N(c1cc(F)ccc1F)S(=O)(=O)c1ccc(Cl)cc1 [BMS-299897, (R)-4-(2-(1-((4-chloro-N-(2,5-difluorophenyl)phenyl)sulfonamido)ethyl)-5-fluorophenyl)butanoic acid, reference compound], the “Reduction of Aβx-42 versus Aβ1-x in the multiplex assays (relative potency)” value ([1]; H4-APPsw cell cultures, overnight, 1 pM to 50 μM) was “approximately equal potency” and the “Effect on production of Aβ1-42, Aβ1-40, Aβ1-38 and Aβ1-37” value ([2]; 1 μM) was “inhibited production of all four Aβ peptides”.

With CNc1nc(Nc2ccc(-n3cnc(C)n3)c(OC)c2)nc2c1CC[C@H]2c1ccc(F)cc1 [BMS-932481, (S)-7-(4-fluorophenyl)-N2-(3-methoxy-4-(3-methyl-1H-1,2,4-triazol-1-yl)phenyl)-N4-methyl-6,7-dihydro-5H-cyclopenta[d]pyrimidine-2,4-diamine] the “CSF Aβ1-37 increase” value [3] was “ca. 12 fold”, the “CSF Aβ1-40 change” value [3] was “decrease” and the “CSF Aβ1-42, level relative to predose” value ([3]; after 24 hours) was 50 % of predose levels. For the same compound, the “CSF Aβ1-38 increase” value ([3]; gradual increase) was “about 2 fold”, the “CSF Aβ1-x transient increase” value ([3]; the same increase in the placebo group) was “approximately 40%” and the Brain penetration [4] was “moderate brain penetration”. The inhibition at 50 µM [5] was at most 30%, the IC50 ([1]; read-out: Aβx-42 IC50) was 0.0055 µM and the “Sum of brain Aβ1-42, Aβ1-40, Aβ1-38 and Aβ1-37 concentrations, change” value ([6]; intravenous 1, 5 or 10 mg/kg) was “no significant changes”. For the same compound, the “Brain Aβ1-x change” value ([6]; intravenous, any dose or time point) was “no significant changes”, the “Brain Aβ1-37 maximal increase” value [6, 19] was “ca. 6 fold” and the “Brain Aβ1-38 maximal increase” value [6, 19] was “ca. 2 fold”. For the same compound, the “Brain Aβ1-40 maximum reduction relative to vehicle-treated rats” value [6, 19] was “about 75%”, the “Brain Aβ1-42 maximum reduction relative to vehicle-treated rats” value [6, 19] was “about 75%” and the “CSF Aβ1-37 maximal increase” value ([7]; 30 mg/kg oral) was 5 fold. The “CSF Aβ1-40 maximum reduction” value [7, 20] was “ca. 65%”, the “CSF Aβ1-42 maximum reduction” value [7, 20] was “ca. 65%” and the “Effect on the sum of the four CSF Aβ peptides” value ([7]; oral 2, 5 or 30 mg/kg) was “little, if any, effect”. For the same compound, the “Effect on the overall level of Aβ” value ([2]; 0.46 to 333 nM) was “little if any effect”, the “Effect on APP C-terminal fragment accumulation in brain” value [8] was “no effect” and the “Plasma AUC at 50% inhibition (Aβ1-42 trough)” value [9] was 11 μM⋅h. The AUC at 14 days ([10]; female) was 508 µM·h, the AUC at 14 days ([10]; male) was 892 µM·h and the “Histologic changes suggestive of Notch inhibition” value ([10]; rat, 10, 30 or 100 mg/kg daily oral for 14 days, any dose level) was “no histologic changes suggestive of Notch inhibition”. The IC50 [11] was about 1 µM, the “Concentrations in blood plasma, dose proportionality” value [12] was “dose-proportional” and the IC50 [13] was 0.0066 µM. For the same compound, the IC50 [14] was about 1 µM and the “Aβ1-42 and Aβ1-40 detected by IP-MALDI mass spectroscopy” value [15] was “no Aβ1-42 or Aβ1-40 was detected”.

With Cc1ncn(-c2ccc3cc2OC/C=C\CNc2nc(nc4c2CC[C@H]4c2ccc(Cl)cc2F)N3)n1 [BMS-986133, (S,Z)-17-(4-chloro-2-fluorophenyl)-34-(3-methyl-1H-1,2,4-triazol-1-yl)-16,17-dihydro-15H-4-oxa-2,9-diaza-1(2,4)-cyclopenta[d]pyrimidina-3(1,3)-benzenacyclononaphan-6-ene] the “Concentrations in blood plasma, dose proportionality” value [16] was “dose-proportional”, the “Effect on CSF Aβ1-x or the sum of the four Aβ peptides” value ([17]; intravenous 5 or 15 mg/kg) was “little, if any, effect” and the “CSF Aβ1-40 maximum reduction” value [17, 21] was “ca. 75%”. For the same compound, the “CSF Aβ1-42 maximum reduction” value [17, 21] was “ca. 75%”.

For CC(C(=O)O)c1ccc(-c2ccccc2)c(F)c1 (stereo not drawn) [flurbiprofen], the “Effect on Aβ1-42 levels in cerebrospinal fluid” value [18] is listed as “no effect”.
